In ChEMBL document CHEMBL4004841, “6-Cyclohexylmethyl-3-hydroxypyrimidine-2,4-dione as an inhibitor scaffold of HIV reverase transcriptase: Impacts of the 3-OH on inhibiting RNase H and polymerase” (Eur J Med Chem, 2017):
The source made the active and inactive calls. No cut-off for these calls is given here.

How the values were obtained:
[1] = system: Human immunodeficiency virus 1; experiment: Antiviral activity against HIV1 infected in human P4R5 cells assessed as reduction in viral infection preincubated with cells for 24 hrs followed by viral infection measured after 48 hrs by fluorescence based beta-galactosidase reporter gene assay; assay type: functional, cell-based; settings: Human immunodeficiency virus 1, P4/R5
In short: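 P4R5 indicator cells at 4 × 10^3 per well in DMEM/10% FBS with puromycin (1 μg/ml). Cells pretreated with 1% DMSO or varying drug concentrations for 24h, infected with HIV at MOI 1.25, then incubated 48h. Read-out: lysis, MUG substrate, 4-MU fluorescence (ex 365 nm, em 446 nm). Dose-response; mean ± SD from at least two independent experiments.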

[2] = Inhibition of HIV reverse transcriptase polymerase activity assessed as reduction in dNTP incorporation using 100 nucleotide DNA/18 nucleotide DNA as template/primer measured after 30 mins; parameters: species or system Human immunodeficiency virus
In short: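 20 nM full-length RT with 40 nM template/primer (18-nt DNA primer on 100-nt DNA template) and 10 μM dNTPs in 50 mM Tris pH 7.8, 50 mM NaCl, 1% DMSO, rising compound concentrations; started with 6 mM MgCl2, 30 min at 37 °C, stopped with 100 mM EDTA. Mean ± standard deviation, ≥2 independent experiments.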

[3] = Inhibition of RNase H activity of full length HIV reverse transcriptase using RNA-DNA duplex HTS-1 substrate; parameters: species or system Human immunodeficiency virus
[4] = Cytotoxicity against human P4R5 cells; assay type: cell-based
[5] = Inhibition of strand transfer activity of HIV integrase expressed in Escherichia coli using 5'-[32P]-labeled oligonucleotide substrate after 60 mins by PAGE analysis; parameters: species or system Human immunodeficiency virus
In short: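 Recombinant IN (400 nM), purified with 10% glycerol in buffers, with 20 nM 5'-[32P] oligonucleotide substrate and inhibitor dilutions in 50 mM MOPS pH 7.2, 7.5 mM MgCl2, 14.3 mM 2-mercaptoethanol, 37 °C for 60 min; 10% DMSO controls. Products resolved on 20% polyacrylamide–7 M urea gels, quantified by phosphorimaging densitometry; IC50 by logistic nonlinear regression.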

[6] = system: Human immunodeficiency virus 1; experiment: Antiviral activity against HIV1 infected in human CEM-SS cells assessed as reduction in virus-induced cytopathic effect after 6 days by MTS assay; assay type: functional, cell-based; settings: Human immunodeficiency virus 1, CEM-SS, 144 h
In short: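 CEM-SS cells mixed with pre-titered HIV-1 IIIB and compound, incubated 6 days; virus titer set so virus-control wells lose 70–95% viability. Cell, virus, compound-toxicity and compound-only colorimetric controls on each plate; AZT positive control. Viability by MTS; EC50 derived; mean ± standard deviation from at least two independent experiments.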

[7] = system: Human immunodeficiency virus type 1 reverse transcriptase (Human immunodeficiency virus 1), Q72547 [Y181C]; experiment: Inhibition of polymerase activity of HIV reverse transcriptase Y181C mutant assessed as reduction in dNTP incorporation up to 10 uM using 100 nucleotide DNA/18 nucleotide DNA as template/primer measured after 30 mins
In short: (§1)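 Mutant RT (20 nM) with 40 nM 18-nt DNA primer annealed to 100-nt DNA template and 10 μM dNTPs, in 50 mM Tris pH 7.8, 50 mM NaCl, 1% DMSO, with increasing compound up to 10 μM. Started with 6 mM MgCl2, run 30 min at 37 °C, stopped with 100 mM EDTA; DNA extension measured.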

[8] = system: Human immunodeficiency virus type 1 reverse transcriptase (Human immunodeficiency virus 1), Q72547 [K103N]; experiment: Inhibition of polymerase activity of HIV reverse transcriptase K103N mutant assessed as reduction in dNTP incorporation up to 10 uM using 100 nucleotide DNA/18 nucleotide DNA as template/primer measured after 30 mins; in short: as §1

Row | Compound | EC50 [1] [µM] | IC50 [2] [µM] | IC50 [3] [µM] | CC50 [4] [µM] | IC50 [5] [µM] | EC50 [6] [µM] | inhibition [7] | inhibition [8]
1 | CC(C)c1c(Cc2ccccc2)n(COCc2ccccc2)c(=O)[nH]c1=O | 0.011 | 0.42 | > 10 | 58 | – | – | – | –
2 | CCc1c(CC2CCCCC2)n(COCc2ccc(F)cc2)c(=O)[nH]c1=O | 0.0075 | 0.48 | > 10 | 42 | – | – | – | –
3 | CCc1c(CC2CCCCC2)n(COCc2ccccc2)c(=O)n(O)c1=O | 0.059 | 2.3 | 5.5 | > 100 | > 100 | 0.56 | – | –
4 | Cc1c(CC2CCCCC2)n(COCCc2ccc(F)cc2)c(=O)n(O)c1=O | 10 | > 10 | 3.9 | > 100 | > 100 | – | – | –
5 | CC(C)c1c(CC2CCCCC2)n(COCc2ccc(F)cc2)c(=O)n(O)c1=O | 2.4 | 9.9 | 2.7 | > 100 | > 100 | – | – | –
6 | CCc1c(CC2CCCCC2)n(COCc2ccc(C)cc2)c(=O)n(O)c1=O | 0.43 | 6.5 | 2.1 | > 100 | > 100 | – | – | –
7 | CCc1c(CC2CCCCC2)n(COCc2ccc(C(F)(F)F)cc2)c(=O)n(O)c1=O | 2.4 | 7 | 10 | > 100 | > 100 | – | – | –
8 | Cc1c(CC2CCCCC2)n(COCc2ccccc2)c(=O)n(O)c1=O | > 15 | > 10 | 3.1 | > 100 | > 100 | – | – | –
9 | CCc1c(CC2CCCCC2)n(COCc2ccc(C(F)(F)F)cc2)c(=O)[nH]c1=O | 0.039 | 0.81 | > 10 | 28 | – | – | – | –
10 | CCc1c(CC2CCCCC2)n(COCc2ccc(F)cc2)c(=O)n(O)c1=O | 0.039 | 1.5 | 5.8 | > 100 | > 100 | 0.32 | – | –
11 | Cc1c(CC2CCCCC2)n(COCc2ccc(F)c(F)c2)c(=O)[nH]c1=O | 0.21 | 10 | > 10 | 65 | – | – | – | –
12 | CCc1c(CC2CCCCC2)n(COCc2ccc(F)c(F)c2)c(=O)[nH]c1=O | 0.014 | 0.82 | > 10 | 29 | – | – | – | –
13 | Cc1c(CC2CCCCC2)n(COCc2cccc(Cl)c2F)c(=O)[nH]c1=O | 0.83 | 10 | > 10 | 38 | – | – | – | –
14 | Cc1c(CC2CCCCC2)n(COCc2ccc(F)c(F)c2)c(=O)n(O)c1=O | > 15 | 10 | 4.6 | > 100 | > 100 | – | – | –
15 | CCc1c(CC2CCCCC2)n(COCc2ccc(C)cc2)c(=O)[nH]c1=O | 0.011 | 0.36 | > 10 | 30 | – | – | – | –
16 | CC(C)c1c(CC2CCCCC2)n(COCc2ccccc2)c(=O)[nH]c1=O | 0.0052 | 0.085 | > 10 | 23 | – | – | – | –
17 | Cc1c(CC2CCCCC2)n(COCc2ccccc2)c(=O)[nH]c1=O | 0.065 | 6.8 | > 10 | > 100 | – | – | – | –
18 | CCc1c(CC2CCCCC2)n(COCc2ccc(F)c(F)c2)c(=O)n(O)c1=O | 4.1 | > 10 | 1.7 | > 100 | > 100 | – | – | –
19 | CC(C)c1c(CC2CCCCC2)n(COCc2ccccc2)c(=O)n(O)c1=O | 0.026 | 0.45 | 5.2 | > 100 | > 100 | – | inactive | inactive
20 | Cc1c(CC2CCCCC2)n(COCc2ccc(C(F)(F)F)cc2)c(=O)[nH]c1=O | 0.8 | 10 | > 10 | > 100 | – | – | – | –
21 | Cc1c(CC2CCCCC2)n(COCc2ccc(C(F)(F)F)cc2)c(=O)n(O)c1=O | > 15 | 10 | 7.6 | > 100 | > 100 | – | – | –
22 | CCc1c(CC2CCCCC2)n(COCc2cccc(Cl)c2F)c(=O)n(O)c1=O | 0.42 | 6.5 | 1.1 | > 100 | > 100 | 1.8 | – | –
23 | Cc1c(CC2CCCCC2)n(COCCc2ccc(F)cc2)c(=O)[nH]c1=O | 5.3 | > 10 | > 10 | 56 | – | – | – | –
24 | CCc1c(CC2CCCCC2)n(COCc2ccccc2)c(=O)[nH]c1=O | 0.0062 | 0.22 | > 10 | > 50 | – | – | – | –
25 | CCc1c(CC2CCCCC2)n(COCc2cccc(Cl)c2F)c(=O)[nH]c1=O | 0.048 | 1.5 | > 10 | 32 | – | – | – | –
26 | CC(C)c1c(CC2CCCCC2)n(COCc2ccc(F)cc2)c(=O)[nH]c1=O | 0.0072 | 0.3 | > 10 | 31 | – | – | – | –
27 | Cc1c(CC2CCCCC2)n(COCc2cccc(Cl)c2F)c(=O)n(O)c1=O | > 15 | > 10 | 2.2 | > 100 | > 100 | – | – | –
